Reference: ChEMBL document CHEMBL1772969, “Synthesis, structure-activity relationship, and antimalarial activity of ureas and thioureas of 15-membered azalides” (J Med Chem, 2011)

What was measured:
Plasmodium falciparum [1] = assay: Antimalarial activity against multidrug-resistant Plasmodium falciparum TM91C235 after 48 hrs by [3H]hypoxanthine incorporation assay; type: functional, organism-based
Method in brief: (§1)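 [3H]hypoxanthine incorporation assay (Desjardins method, Milhous modification) with 48 h drug exposure. Compounds and controls were 2-fold diluted across 11 concentrations. IC50 was fitted by nonlinear logistic dose-response. Values are averaged where multiple results were generated, with relative errors usually <30%.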

Plasmodium falciparum [2] = assay: Antimalarial activity against chloroquine-sensitive Plasmodium falciparum D6 after 48 hrs by [3H]hypoxanthine incorporation assay; type: functional, organism-based; method in brief: as §1
Plasmodium falciparum [3] = assay: Antimalarial activity against chloroquine/pyrimethamine-resistant Plasmodium falciparum W2 after 48 hrs by [3H]hypoxanthine incorporation assay; type: functional, organism-based; method in brief: as §1
THP-1 = assay: Cytotoxicity against human THP1 cells after 1 to 4 hrs by MTS assay; type: cell-based
Method in brief: (§2)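 HepG2 and THP-1 cells grown in RPMI 1640 with 10% FBS at 37 °C, 5% CO₂, and passaged twice weekly. Compounds applied as continuous exposure. Viability read by MTS reagent, 1–4 h incubation, absorbance at 490 nm; IC₅₀ derived.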

HepG2 = assay: Cytotoxicity against human HepG2 cells after 1 to 4 hrs by MTS assay; type: cell-based; method in brief: as §2
[4] = Half life in human liver microsomes at 1 uM by LCMS analysis; type: ADME, Microsome
Method in brief: (§3)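 Compound at 1 μM final with 0.5 mg/mL pooled human or mouse liver microsomes, 1.3 mM NADP, 3.3 mM MgCl₂, 0.1 M PBS pH 7.4. Reaction started with 1 U/mL G6PD, shaken at 37 °C. Aliquots quenched with cold acetonitrile at 0, 10, 20, 30 and 60 min and quantified by LCMS. t₁/₂ taken from log plot of total ion chromatogram area remaining.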

[5] = Half life in mouse liver microsomes at 1 uM by LCMS analysis; type: ADME, Microsome; method in brief: as §3
Plasmodium berghei = assay: Antiplasmodial activity against Plasmodium berghei KBG-173 infected in sc dosed mouse administered bid for 3 days; type: functional
Method in brief: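 Male mice (24-30 g) were infected ip with 5 × 10⁶ P. berghei KBG-173-infected erythrocytes. Drug suspended in palm/peanut oil was given sc twice daily on days 3-5 post-infection at 160, 40 or 10 mg/kg per dose, 0.01 mL/g, in groups of 4-5. Blood films were taken day 6, then biweekly to day 31. Mice smear-negative on day 31 were counted cured. CD50 is the daily dose curing 50%.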

SMILES	IC50 (Plasmodium falciparum [1]) [nM]	IC50 (Plasmodium falciparum [2]) [nM]	IC50 (Plasmodium falciparum [3]) [nM]	IC50 (THP-1) [nM]	IC50 (HepG2) [nM]	half-life at 1 µM [4] [h]	half-life at 1 µM [5] [h]	CD50 (Plasmodium berghei) [mg/kg]
CC[C@H]1OC(=O)[C@H](C)[C@@H](O)[C@H](C)[C@@H](O[C@@H]2O[C@H](C)C[C@H](N(C)C)[C@H]2O)[C@](C)(O)C[C@@H](C)CN(CCCNC(=S)NCc2ccccc2)[C@H](C)[C@@H](O)[C@]1(C)O	1540	2040	3630	> 50000	> 50000	> 2	> 2	
CC[C@H]1OC(=O)[C@H](C)[C@@H](O[C@H]2C[C@@](C)(OC)[C@@H](O)[C@H](C)O2)[C@H](C)[C@@H](O[C@@H]2O[C@H](C)C[C@H](N(C)C)[C@H]2O)[C@](C)(O)C[C@@H](C)CN(CCNC(=S)NCCCc2ccccc2)[C@H](C)[C@@H](O)[C@]1(C)O	82	182	52	5000	8000	> 2	> 2	
CC[C@H]1OC(=O)[C@H](C)[C@@H](O[C@H]2C[C@@](C)(OC)[C@@H](O)[C@H](C)O2)[C@H](C)[C@@H](O[C@@H]2O[C@H](C)C[C@H](N(C)C)[C@H]2O)[C@](C)(O)C[C@@H](C)CN(CCNC(=O)Nc2ccc3ccccc3c2)[C@H](C)[C@@H](O)[C@]1(C)O	24	71	30	5000	9000	> 2	> 2	
CC[C@H]1OC(=O)[C@H](C)[C@@H](O[C@H]2C[C@@](C)(OC)[C@@H](O)[C@H](C)O2)[C@H](C)[C@@H](O[C@@H]2O[C@H](C)C[C@H](N(C)C)[C@H]2O)[C@](C)(O)C[C@@H](C)CN(CCN(CCC#N)C(=O)Nc2ccc3ccccc3c2)[C@H](C)[C@@H](O)[C@]1(C)O	224	525	125	13000	11000	> 2	> 2	
CC[C@H]1OC(=O)[C@H](C)[C@@H](O[C@H]2C[C@@](C)(OC)[C@@H](O)[C@H](C)O2)[C@H](C)[C@@H](O[C@@H]2O[C@H](C)C[C@H](N(C)C)[C@H]2O)[C@](C)(O)C[C@@H](C)CN(CCNC(=O)NCCc2ccccc2)[C@H](C)[C@@H](O)[C@]1(C)O	243	546	105	45000	> 50000	> 2	> 2	
CC[C@H]1OC(=O)[C@H](C)[C@@H](O[C@H]2C[C@@](C)(OC)[C@@H](O)[C@H](C)O2)[C@H](C)[C@@H](O[C@@H]2O[C@H](C)C[C@H](N(C)C)[C@H]2O)[C@](C)(O)C[C@@H](C)CN(CCCNC(=O)Nc2cccc3ccccc23)[C@H](C)[C@@H](O)[C@]1(C)O	131	215	173	> 50000	> 50000	> 2	> 2	150
CC[C@H]1OC(=O)[C@H](C)[C@@H](O[C@H]2C[C@@](C)(OC)[C@@H](O)[C@H](C)O2)[C@H](C)[C@@H](O[C@@H]2O[C@H](C)C[C@H](N(C)C)[C@H]2O)[C@](C)(O)C[C@@H](C)CN(CCCN(CCC#N)C(=S)NCc2ccccc2)[C@H](C)[C@@H](O)[C@]1(C)O	126	204	139	11000	44000	> 2	> 2	>960
CC[C@H]1OC(=O)[C@H](C)[C@@H](O[C@H]2C[C@@](C)(OC)[C@@H](O)[C@H](C)O2)[C@H](C)[C@@H](O[C@@H]2O[C@H](C)C[C@H](N(C)C)[C@H]2O)[C@](C)(O)C[C@@H](C)CN(CCN(CCC#N)C(=S)NCCc2ccccc2)[C@H](C)[C@@H](O)[C@]1(C)O	369	295	64	6000	7000	> 2	> 2	
CC[C@H]1OC(=O)[C@H](C)[C@@H](O[C@H]2C[C@@](C)(OC)[C@@H](O)[C@H](C)O2)[C@H](C)[C@@H](O[C@@H]2O[C@H](C)C[C@H](N(C)C)[C@H]2O)[C@](C)(O)C[C@@H](C)CN(CCNC(=S)NCc2ccccc2)[C@H](C)[C@@H](O)[C@]1(C)O	106	109	72	9000	14000	> 2	> 2	
CC[C@H]1OC(=O)[C@H](C)[C@@H](O)[C@H](C)[C@@H](O[C@@H]2O[C@H](C)C[C@H](N(C)C)[C@H]2O)[C@](C)(O)C[C@@H](C)CN(CCNC(=S)NCCCc2ccccc2)[C@H](C)[C@@H](O)[C@]1(C)O	226	654	178	7000	14000	> 2	> 2	
CC[C@H]1OC(=O)[C@H](C)[C@@H](O[C@H]2C[C@@](C)(OC)[C@@H](O)[C@H](C)O2)[C@H](C)[C@@H](O[C@@H]2O[C@H](C)C[C@H](N(C)C)[C@H]2O)[C@](C)(O)C[C@@H](C)CN(CCN(CCC(N)=O)C(=O)Nc2ccc3ccccc3c2)[C@H](C)[C@@H](O)[C@]1(C)O	39	190	62	7000	13000	> 2	> 2	
CC[C@H]1OC(=O)[C@H](C)[C@@H](O)[C@H](C)[C@@H](O[C@@H]2O[C@H](C)C[C@H](N(C)C)[C@H]2O)[C@](C)(O)C[C@@H](C)CN(CCNC(=O)Nc2ccc3ccccc3c2)[C@H](C)[C@@H](O)[C@]1(C)O	106	318	99	8000	16000	> 2	> 2	
CC[C@H]1OC(=O)[C@H](C)[C@@H](O[C@H]2C[C@@](C)(OC)[C@@H](O)[C@H](C)O2)[C@H](C)[C@@H](O[C@@H]2O[C@H](C)C[C@H](N(C)C)[C@H]2O)[C@](C)(O)C[C@@H](C)CN(CCCNC(=S)Nc2cccc3ccccc23)[C@H](C)[C@@H](O)[C@]1(C)O	131	116	155	40000	48000	> 2	> 2	195
CC[C@H]1OC(=O)[C@H](C)[C@@H](O[C@H]2C[C@@](C)(OC)[C@@H](O)[C@H](C)O2)[C@H](C)[C@@H](O[C@@H]2O[C@H](C)C[C@H](N(C)C)[C@H]2O)[C@](C)(O)C[C@@H](C)CN(CCNC(=O)NC(C)c2cccc3ccccc23)[C@H](C)[C@@H](O)[C@]1(C)O (some centres undefined)	46	179	33	8000	10000	> 2	> 2	
CC[C@H]1OC(=O)[C@H](C)[C@@H](O[C@H]2C[C@@](C)(OC)[C@@H](O)[C@H](C)O2)[C@H](C)[C@@H](O[C@@H]2O[C@H](C)C[C@H](N(C)C)[C@H]2O)[C@](C)(O)C[C@@H](C)CN(CCNC(=O)Nc2ccccc2)[C@H](C)[C@@H](O)[C@]1(C)O	103	223	67	27000	48000	> 2	> 2	
CC[C@H]1OC(=O)[C@H](C)[C@@H](O[C@H]2C[C@@](C)(OC)[C@@H](O)[C@H](C)O2)[C@H](C)[C@@H](O[C@@H]2O[C@H](C)C[C@H](N(C)C)[C@H]2O)[C@](C)(O)C[C@@H](C)CN(CCNC(=S)Nc2ccccc2)[C@H](C)[C@@H](O)[C@]1(C)O	113	183	443	16000	48000	> 2	> 2	
CC[C@H]1OC(=O)[C@H](C)[C@@H](O[C@H]2C[C@@](C)(OC)[C@@H](O)[C@H](C)O2)[C@H](C)[C@@H](O[C@@H]2O[C@H](C)C[C@H](N(C)C)[C@H]2O)[C@](C)(O)C[C@@H](C)CN(CCNC(=O)NCc2ccccc2)[C@H](C)[C@@H](O)[C@]1(C)O	170	320	287	35000	> 50000	> 2	> 2	
CCOC(=O)CCN(CCN1C[C@H](C)C[C@@](C)(O)[C@H](O[C@@H]2O[C@H](C)C[C@H](N(C)C)[C@H]2O)[C@@H](C)[C@H](O[C@H]2C[C@@](C)(OC)[C@@H](O)[C@H](C)O2)[C@@H](C)C(=O)O[C@H](CC)[C@@](C)(O)[C@H](O)[C@H]1C)C(=O)Nc1ccc2ccccc2c1	2150	773	207	20000	23000	> 2	> 2	
